# Measured values published in ChEMBL document CHEMBL1154046, “Synthesis of some urea and thiourea derivatives of 3-phenyl/ethyl-2-thioxo-2,3-dihydrothiazolo[4,5-d]pyrimidine and their antagonistic effects on haloperidol-induced catalepsy and oxidative stress in mice” (2009).
# How the values were obtained:
# Mus musculus [1] = assay: Inhibition of haloperidol-induced catalepsy in Swiss albino mouse assessed as time elapsed until release of forepaw from bar at 100 mg/kg, […] 30 min prior to haloperidol challenge measured after 150 mins by bar test; format: functional; settings: route intraperitoneal, in the assay text read “ip” for “po”
# Procedure, shortened: (§1)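 Adult male pathogen-free Swiss albino mice (18–25 g), n = 5 per group, each used once. Compounds at 100 mg/kg i.p. were given as a suspension in 0.5% gum acacia 30 min before haloperidol 5 mg/kg i.p. Forepaws were placed on a horizontal bar 9 cm high, and descent time was recorded every 30 min for 3 h. Testing ran at 23 ± 1 °C under 20 lux. Values are mean ± S.E.M.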
# Brain [2] = assay: Antioxidant activity in haloperidol-stimulated Swiss albino mouse brain assessed as superoxide dismutase level per mg of protein (Rvb= 0.941+/- 0.15 U); format: functional
# Mus musculus [3] = assay: Inhibition of haloperidol-induced catalepsy in Swiss albino mouse assessed as time elapsed until release of forepaw from bar at 100 mg/kg, […] 30 min prior to haloperidol challenge measured after 30 mins by bar test; format: functional; settings: route intraperitoneal, in the assay text read “ip” for “po”; procedure, shortened: as §1
# Mus musculus [4] = assay: Inhibition of haloperidol-induced catalepsy in Swiss albino mouse assessed as time elapsed until release of forepaw from bar at 100 mg/kg, […] 30 min prior to haloperidol challenge measured after 180 mins by bar test; format: functional; settings: route intraperitoneal, in the assay text read “ip” for “po”; procedure, shortened: as §1
# Brain [5] = assay: Antioxidant activity in haloperidol-stimulated Swiss albino mouse brain assessed as oxidized glutathione peroxidase level per g of protein (Rvb= 0.765+/- 0.13 U); format: functional
# Mus musculus [6] = assay: Inhibition of haloperidol-induced catalepsy in Swiss albino mouse assessed as time elapsed until release of forepaw from bar at 100 mg/kg, […] 30 min prior to haloperidol challenge measured after 120 mins by bar test; format: functional; settings: route intraperitoneal, in the assay text read “ip” for “po”; procedure, shortened: as §1
# Mus musculus [7] = assay: Inhibition of haloperidol-induced catalepsy in Swiss albino mouse at 100 mg/kg, […] 30 min prior to haloperidol challenge by bar test relative to haloperidol control; format: functional; settings: route intraperitoneal, in the assay text read “ip” for “po”
# Procedure, shortened: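 Mice received compound at 100 mg/kg i.p. (in 0.5% gum acacia) 30 min before haloperidol 5 mg/kg i.p., n = 5. The bar test was run every 30 min over 3 h, and descent times were summed as CDT [3 h]. Haloperidol CDT minus vehicle CDT was set as 100% catalepsy, and % inhibition was calculated against it.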
# Mus musculus [8] = assay: Inhibition of haloperidol-induced catalepsy in Swiss albino mouse assessed as time elapsed until release of forepaw from bar at 100 mg/kg, […] 30 min prior to haloperidol challenge measured after 90 mins by bar test; format: functional; settings: route intraperitoneal, in the assay text read “ip” for “po”; procedure, shortened: as §1
# Brain [9] = assay: Antioxidant activity against lipid peroxidation in haloperidol-stimulated Swiss albino mouse brain assessed as malonaldehyde level per mg of protein by lipid peroxidation assay (Rvb= 5.521 +/- 0.23 nmol); format: functional, tissue-based
# Procedure, shortened: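 Compound was given 30 min before haloperidol 5 mg/kg i.p. Brain was homogenized in 50 mM Tris-HCl pH 7.4. Homogenate was mixed with SDS, acetic acid and 0.8% TBA, heated 1 h at 95 °C, and extracted into n-butanol/pyridine (15:1). Upper-layer A532 was converted to MDA using ε 1.56 × 10⁵, and protein was measured by Lowry. Results are nmol MDA/mg protein, n = 5.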
# Mus musculus [10] = assay: Inhibition of haloperidol-induced catalepsy in Swiss albino mouse assessed as time elapsed until release of forepaw from bar at 100 mg/kg, […] 30 min prior to haloperidol challenge measured after 60 mins by bar test; format: functional; settings: route intraperitoneal, in the assay text read “ip” for “po”; procedure, shortened: as §1
# Brain [11] = assay: Antioxidant activity against GSH in haloperidol-stimulated Swiss albino mouse brain assessed as reduced glutathione level per gm of tissue (Rvb= 6.753 +/- 0.15 ug); format: functional
SMILES,Time to forepaw release from bar (Mus musculus [1]) [min],Activity (Brain [2]) [U],descent time (Mus musculus [3]) [min],Catalepsy duration (time to release forepaw from bar) (Mus musculus [4]) [min],Activity (Brain [5]) [U],catalepsy descent time (Mus musculus [6]) [min],inhibition (INH) (Mus musculus [7]) [%],catalepsy descent time (Mus musculus [8]) [min],Activity (Brain [9]) [nmol],Catalepsy time (forepaw descent time) (Mus musculus [10]) [min],Activity (Brain [11]) [µg]
COc1ccccc1NC(=S)Nc1ncnc2c1sc(=S)n2-c1ccccc1,1.87,2.35,0.417,1.82,1.6,1.8,28.5,1.3,2.75,0.733,14.2
O=[N+]([O-])c1ccccc1NC(=S)Nc1ncnc2c1sc(=S)n2-c1ccccc1,3.9,–,0.7,3.87,–,1.55,45.4,1.15,–,1.15,–
CCn1c(=S)sc2c(NC(=O)Nc3ccc(OC)cc3)ncnc21,2.3,–,1.28,2.38,–,2.02,43.3,1.9,–,1.85,–
CCn1c(=S)sc2c(NC(=O)Nc3ccccc3Cl)ncnc21,3.27,–,2.12,3.15,–,2.62,58.4,2.18,–,2.3,–
CCn1c(=S)sc2c(NC(=S)Nc3ccccc3OC)ncnc21,1.62,1.866,0.3,2.4,1.331,1.25,23.7,0.883,3.12,0.25,11.672
COc1ccc(NC(=S)Nc2ncnc3c2sc(=S)n3-c2ccccc2)cc1,2.87,–,1.17,2.22,–,2.63,43.1,1.72,–,1.1,–
CCn1c(=S)sc2c(NC(=O)Nc3ccccc3[N+](=O)[O-])ncnc21,3.75,–,1.7,3.8,–,3.3,70.9,3.48,–,2.8,–
CCn1c(=S)sc2c(NC(=O)Nc3ccccc3F)ncnc21,3.1,–,1.12,2.95,–,2.88,53.4,2.3,–,1.98,–
Fc1ccc(NC(=S)Nc2ncnc3c2sc(=S)n3-c2ccccc2)cc1,3.63,–,1.25,3.33,–,3.25,61.3,2.75,–,2.15,–
N[C@@H](Cc1ccc(O)c(O)c1)C(=O)O [LEVODOPA],1.42,–,0.317,1.8,–,1.47,25.1,1.43,–,0.633,–
CCn1c(=S)sc2c(NC(=O)Nc3ccccc3)ncnc21,2.22,–,0.817,3.32,–,2.4,47.8,2.12,–,2.03,–
Fc1ccccc1NC(=S)Nc1ncnc2c1sc(=S)n2-c1ccccc1,3.47,–,1.3,4.28,–,2.67,58.8,2.37,–,1.65,–
CCn1c(=S)sc2c(NC(=O)Nc3ccc([N+](=O)[O-])cc3)ncnc21,3.5,–,1.67,3.85,–,3.53,68.1,3.23,–,2.33,–
O=C(Nc1ccc(F)cc1)Nc1ncnc2c1sc(=S)n2-c1ccccc1,2.55,–,1.42,3.8,–,2.63,52.9,1.92,–,1.9,–
COc1ccccc1NC(=O)Nc1ncnc2c1sc(=S)n2-c1ccccc1,1.38,1.992,0.433,1.57,1.134,1.48,23.4,0.95,3.2,0.817,14.362
O=C(Nc1ccc(Cl)cc1)Nc1ncnc2c1sc(=S)n2-c1ccccc1,3.43,–,1.27,4.03,–,3.42,65.3,2.32,–,2.95,–
CCn1c(=S)sc2c(NC(=O)Nc3ccc(F)cc3)ncnc21,3.12,–,1.1,3.95,–,3.07,55.1,1.88,–,1.65,–
CCn1c(=S)sc2c(NC(=O)Nc3ccccc3OC)ncnc21,2.25,1.81,0.583,2.62,1.54,1.5,29.3,0.667,2.81,0.517,14
O=C(Nc1ccccc1[N+](=O)[O-])Nc1ncnc2c1sc(=S)n2-c1ccccc1,2.93,–,0.917,2.95,–,2.25,44.8,2.02,–,1.05,–
